According to ChEMBL document CHEMBL1136812, “Structure-activity relationships of dimethindene derivatives as new M2-selective muscarinic receptor antagonists” (J Med Chem, 2003):

Tests used:
Assay type in all cases: cell-based
[1] = target: T1, Muscarinic acetylcholine receptor M5 (Homo sapiens, UniProt P08912); experiment: Binding affinity towards cloned human muscarinic acetylcholine receptor M5 stably expressed in CHO-K1 cells using [3H]N-methylscopolamine
T1 sequence (P08912 whole entry): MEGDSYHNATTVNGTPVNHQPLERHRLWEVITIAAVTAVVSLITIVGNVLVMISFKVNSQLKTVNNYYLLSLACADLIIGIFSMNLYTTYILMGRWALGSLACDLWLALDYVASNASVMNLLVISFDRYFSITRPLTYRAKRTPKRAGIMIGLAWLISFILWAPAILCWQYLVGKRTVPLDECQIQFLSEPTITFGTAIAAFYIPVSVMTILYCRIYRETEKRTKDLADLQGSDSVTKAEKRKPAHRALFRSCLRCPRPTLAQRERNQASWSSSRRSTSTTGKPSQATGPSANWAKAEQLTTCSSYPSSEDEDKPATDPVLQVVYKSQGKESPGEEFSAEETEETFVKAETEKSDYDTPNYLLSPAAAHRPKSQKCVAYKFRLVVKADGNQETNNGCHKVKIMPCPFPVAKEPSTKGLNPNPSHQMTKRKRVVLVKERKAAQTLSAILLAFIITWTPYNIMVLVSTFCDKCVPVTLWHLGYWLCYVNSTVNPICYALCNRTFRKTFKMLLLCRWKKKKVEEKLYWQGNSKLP

[2] = target: T2, Muscarinic acetylcholine receptor M2 (Homo sapiens, UniProt P08172); experiment: Binding affinity towards cloned human muscarinic acetylcholine receptor M2 stably expressed in CHO-K1 cells using [3H]N-methylscopolamine
T2 sequence (P08172 whole entry): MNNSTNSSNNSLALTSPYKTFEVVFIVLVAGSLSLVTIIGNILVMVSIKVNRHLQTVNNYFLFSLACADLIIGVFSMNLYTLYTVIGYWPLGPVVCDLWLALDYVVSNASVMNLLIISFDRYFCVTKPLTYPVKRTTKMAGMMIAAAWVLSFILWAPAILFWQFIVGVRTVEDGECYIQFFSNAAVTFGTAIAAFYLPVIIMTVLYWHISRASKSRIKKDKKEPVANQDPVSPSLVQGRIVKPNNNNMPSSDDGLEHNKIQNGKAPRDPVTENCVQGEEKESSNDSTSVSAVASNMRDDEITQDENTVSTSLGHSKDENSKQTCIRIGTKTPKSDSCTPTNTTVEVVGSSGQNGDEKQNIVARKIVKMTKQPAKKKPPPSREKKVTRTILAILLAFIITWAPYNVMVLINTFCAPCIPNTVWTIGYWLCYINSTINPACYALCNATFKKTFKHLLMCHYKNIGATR

[3] = target: T3, Muscarinic acetylcholine receptor M1 (Homo sapiens, UniProt P11229); experiment: Binding affinity towards cloned human muscarinic acetylcholine receptor M1 stably expressed in CHO-K1 cells using [3H]N-methylscopolamine
T3 sequence (P11229 whole entry): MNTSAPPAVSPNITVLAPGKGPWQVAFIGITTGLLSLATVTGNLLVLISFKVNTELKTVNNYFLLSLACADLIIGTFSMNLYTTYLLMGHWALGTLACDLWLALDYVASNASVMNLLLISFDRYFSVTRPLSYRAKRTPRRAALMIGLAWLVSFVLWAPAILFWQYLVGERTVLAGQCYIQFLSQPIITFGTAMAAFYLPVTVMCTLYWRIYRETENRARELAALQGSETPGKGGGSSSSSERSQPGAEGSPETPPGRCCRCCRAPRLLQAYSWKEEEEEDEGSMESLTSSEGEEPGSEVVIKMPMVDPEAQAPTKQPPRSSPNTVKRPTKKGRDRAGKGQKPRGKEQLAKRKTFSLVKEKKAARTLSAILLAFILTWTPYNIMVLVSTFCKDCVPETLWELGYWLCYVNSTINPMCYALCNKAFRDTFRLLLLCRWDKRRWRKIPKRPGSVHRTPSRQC

[4] = target: Histamine H1 receptor (Homo sapiens, UniProt P35367); experiment: Compound was evaluated for binding affinity towards cloned human histamine H1 receptors stably expressed in CHO-K1 cells using [3H]mepyramine
How it was run: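 CHO-K1 membranes with stable human H1 receptor, 18 µg/mL final protein. […] Nonspecific binding with 0.1 mM terfenadine. Filtered and counted. Ki by Cheng-Prusoff. pKi mean ± SD, ≥3 experiments in duplicate.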

[5] = target: T4, Muscarinic acetylcholine receptor M4 (Homo sapiens, UniProt P08173); experiment: Binding affinity towards cloned human muscarinic acetylcholine receptor M4 stably expressed in CHO-K1 cells using [3H]N-methylscopolamine
T4 sequence (P08173 whole entry): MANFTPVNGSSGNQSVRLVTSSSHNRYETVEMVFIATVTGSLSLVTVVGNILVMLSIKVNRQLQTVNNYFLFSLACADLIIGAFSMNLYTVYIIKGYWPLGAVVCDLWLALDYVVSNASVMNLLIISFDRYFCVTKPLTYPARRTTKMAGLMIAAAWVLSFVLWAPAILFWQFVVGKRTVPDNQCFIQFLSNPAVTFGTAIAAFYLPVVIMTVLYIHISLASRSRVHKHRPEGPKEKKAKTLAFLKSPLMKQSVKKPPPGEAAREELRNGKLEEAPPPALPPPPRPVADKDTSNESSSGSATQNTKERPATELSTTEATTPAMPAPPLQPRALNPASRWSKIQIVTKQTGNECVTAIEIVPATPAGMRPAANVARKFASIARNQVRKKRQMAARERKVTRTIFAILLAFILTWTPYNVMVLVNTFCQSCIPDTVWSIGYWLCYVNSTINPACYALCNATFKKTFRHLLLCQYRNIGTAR

[6] = target: Muscarinic acetylcholine receptor M3 (Homo sapiens, UniProt P20309); experiment: Binding affinity towards cloned human muscarinic acetylcholine receptor M3 stably expressed in CHO-K1 cells using [3H]N-methylscopolamine
Muscarinic acetylcholine receptor M3, sequence (P20309 whole entry): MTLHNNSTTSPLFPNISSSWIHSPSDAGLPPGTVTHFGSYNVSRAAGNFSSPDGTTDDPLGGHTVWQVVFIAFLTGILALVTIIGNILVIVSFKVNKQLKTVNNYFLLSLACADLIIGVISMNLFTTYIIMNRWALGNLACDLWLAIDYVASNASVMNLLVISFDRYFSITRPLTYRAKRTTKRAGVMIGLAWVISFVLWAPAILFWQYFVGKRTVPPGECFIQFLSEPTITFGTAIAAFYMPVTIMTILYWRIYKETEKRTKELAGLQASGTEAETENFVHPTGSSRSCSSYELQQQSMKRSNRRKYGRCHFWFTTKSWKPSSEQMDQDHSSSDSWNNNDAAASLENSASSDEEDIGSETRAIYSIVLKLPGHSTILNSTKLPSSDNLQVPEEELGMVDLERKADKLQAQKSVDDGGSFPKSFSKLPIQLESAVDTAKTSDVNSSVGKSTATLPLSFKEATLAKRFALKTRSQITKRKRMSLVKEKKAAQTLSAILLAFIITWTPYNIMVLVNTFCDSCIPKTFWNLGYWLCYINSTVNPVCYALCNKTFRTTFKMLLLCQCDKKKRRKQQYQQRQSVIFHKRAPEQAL

Histamine H1 receptor, sequence (P35367 whole entry): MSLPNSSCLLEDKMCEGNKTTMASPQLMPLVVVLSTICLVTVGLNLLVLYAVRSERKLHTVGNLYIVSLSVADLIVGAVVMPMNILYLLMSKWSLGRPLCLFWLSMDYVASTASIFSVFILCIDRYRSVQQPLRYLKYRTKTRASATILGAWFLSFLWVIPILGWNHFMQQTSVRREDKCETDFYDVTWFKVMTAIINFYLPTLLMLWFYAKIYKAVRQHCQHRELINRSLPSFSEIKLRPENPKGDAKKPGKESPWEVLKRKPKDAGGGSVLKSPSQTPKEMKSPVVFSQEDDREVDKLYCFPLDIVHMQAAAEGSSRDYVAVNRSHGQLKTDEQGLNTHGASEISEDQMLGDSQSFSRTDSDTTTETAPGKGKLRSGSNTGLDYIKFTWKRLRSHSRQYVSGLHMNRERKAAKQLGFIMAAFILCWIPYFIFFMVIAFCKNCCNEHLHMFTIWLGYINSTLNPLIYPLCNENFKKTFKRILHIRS

| Ki [1] [nM] | Ki [2] [nM] | Ki [3] [nM] | Ki [4] [nM] | Ki [5] [nM] | Ki [6] [nM] | Compound |
| --- | --- | --- | --- | --- | --- | --- |
| 759 | 30.2 | 191 | 69.2 | 295 | 138 | C[C@@H](C1=C(CCN(C)C)Cc2ccccc21)c1ccccn1 |
| 724 | 33.1 | 151 | 0.813 | 331 | 95.5 | CC(C1=C(CCN(C)C)Cc2cc(Cl)ccc21)c1ccccn1 (stereo not drawn) |
| 3240 | 263 | 891 |  | 1700 | 575 | CC(C1=C(CCCN(C)C)Cc2ccccc21)c1ccccn1 (stereo not drawn) |
| 3630 | 234 | 1580 |  | 2400 | 1550 | CN(C)CCC1=C(Cc2ccccn2)c2ccccc2C1 |
| 66.1 | 229 | 43.7 |  | 129 | 67.6 | CN(C)CCC1=C(C(c2ccccc2)c2ccccn2)c2ccccc2C1 (stereo not drawn) |
| 2000 | 32.4 | 603 | 7.24 | 437 | 708 | CC(C1=C(CCN(C)CCF)Cc2ccccc21)c1ccccn1 (stereo not drawn) |
| 3240 | 912 | 871 |  | 2000 | 1050 | CSc1ccc2c(c1)C(C(C)c1ccccn1)=C(CCN(C)C)C2 (stereo not drawn) |
| 2190 | 145 | 871 |  | 1000 | 1820 | CC(C1=C(CCN(C)C(C)C)Cc2ccccc21)c1ccccn1 (stereo not drawn) |
| 87.1 | 12.3 | 34.7 | 28.8 | 97.7 | 31.6 | CC(C1=C(CN(C)C)Cc2ccccc21)c1ccccn1 (stereo not drawn) |
| 2190 | 25.1 | 741 |  | 741 | 2240 | CC(C1=C(CCN(C(C)C)C(C)C)Cc2ccccc21)c1ccccn1 (stereo in doubt; 19) |
| 5130 | 575 | 5890 | 219 | 5500 | 20900 | CC(C1=C(CCN(C(C)C)C(C)C)Cc2ccccc21)c1ccccn1 (stereo in doubt; (+)-19) |
| 11700 | 42.7 | 1550 | 2450 | 1780 | 4070 | CC(C1=C(CCN(C(C)C)C(C)C)Cc2ccccc21)c1ccccn1 (stereo in doubt; (-)-19) |
| 2690 | 1230 | 1860 | 0.437 | 3890 | 3390 | C[C@H](C1=C(CCN(C)C)Cc2ccccc21)c1ccccn1 [(S)-(+)-DIMETHINDENE] |
|  |  |  | 0.692 |  |  | CC(C1=C(CCN(C)C)Cc2ccccc21)c1ccccn1 (stereo not drawn) [DIMETHINDENE] |
